Source: ChEMBL document CHEMBL4052636, “Design, synthesis and biological evaluation of some novel sulfonamide derivatives as apoptosis inducers” (Eur J Med Chem, 2017)

Key:
Caco-2 [1] = assay: Induction of apoptosis in human Caco2 cells assessed as Fas-ligand concentration at 0.15 uM after 24 hrs by FASL-based ELISA (reference value: 20.5 pg/ml); format: functional
Caco-2 [2] = assay: Cytotoxicity against human Caco2 cells assessed as surviving fraction at 100 uM after 24 hrs by MTT assay relative to control; format: functional
Method in brief: (§1)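 Caco-2 cells were kept as monolayers in RPMI-1640 with 10% FBS, 100 U/mL penicillin and streptomycin, at 37 C in humidified 5% CO2. Cells were treated for 24 h at concentrations spanning […], and viability was read by the colorimetric MTT (Mosmann) method. Percent relative viability and IC50 were fitted in Prism.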

Caco-2 [3] = assay: Induction of apoptosis in human Caco2 cells assessed as caspase-3 concentration at 0.6 uM after 24 hrs by colorimetric analysis (reference value: 0.193 nmol/ml); format: functional
Caco-2 [4] = assay: Cytotoxicity against human Caco2 cells assessed as surviving fraction at 50 uM after 24 hrs by MTT assay relative to control; format: functional; method in brief: as §1
Caco-2 [5] = assay: Cytotoxicity against human Caco2 cells assessed as surviving fraction at 25 uM after 24 hrs by MTT assay relative to control; format: functional; method in brief: as §1
Caco-2 [6] = assay: Induction of apoptosis in human Caco2 cells assessed as Fas-ligand concentration at 0.3 uM after 24 hrs by FASL-based ELISA (reference value: 20.5 pg/ml); format: functional
Caco-2 [7] = assay: Cytotoxicity against human Caco2 cells assessed as surviving fraction at 1 uM after 24 hrs by MTT assay relative to control; format: functional; method in brief: as §1
Caco-2 [8] = assay: Induction of apoptosis in human Caco2 cells assessed as Fas-ligand concentration at 0.6 uM after 24 hrs by FASL-based ELISA (reference value: 20.5 pg/ml); format: functional
Caco-2 [9] = assay: Induction of apoptosis in human Caco2 cells assessed as caspase-3 concentration at 0.15 uM after 24 hrs by colorimetric analysis (reference value: 0.193 nmol/ml); format: functional
Caco-2 [10] = assay: Cytotoxicity against human Caco2 cells assessed as cell viability after 24 hrs by MTT assay; format: functional, cell-based; conditions: Caco-2, 24 h; method in brief: as §1
Caco-2 [11] = assay: Cytotoxicity against human Caco2 cells assessed as surviving fraction at 10 uM after 24 hrs by MTT assay relative to control; format: functional; method in brief: as §1
Caco-2 [12] = assay: Induction of apoptosis in human Caco2 cells assessed as caspase-3 concentration at 0.3 uM after 24 hrs by colorimetric analysis (reference value: 0.193 nmol/ml); format: functional
Caco-2 [13] = assay: Induction of apoptosis in human Caco2 cells assessed as Fas-ligand concentration at 63.5 uM after 24 hrs by FASL-based ELISA (reference value: 20.5 pg/ml); format: functional
Caco-2 [14] = assay: Induction of apoptosis in human Caco2 cells assessed as Fas-ligand concentration at 31.5 uM after 24 hrs by FASL-based ELISA (reference value: 20.5 pg/ml); format: functional
Caco-2 [15] = assay: Induction of apoptosis in human Caco2 cells assessed as caspase-3 concentration at 62.3 uM after 24 hrs by colorimetric analysis (reference value: 0.193 nmol/ml); format: functional
Caco-2 [16] = assay: Induction of apoptosis in human Caco2 cells assessed as caspase-3 concentration at 31 uM after 24 hrs by colorimetric analysis (reference value: 0.193 nmol/ml); format: functional
Caco-2 [17] = assay: Induction of apoptosis in human Caco2 cells assessed as Fas-ligand concentration at 100 uM after 24 hrs by FASL-based ELISA (reference value: 20.5 pg/ml); format: functional
Caco-2 [18] = assay: Induction of apoptosis in human Caco2 cells assessed as caspase-3 concentration at 100 uM after 24 hrs by colorimetric analysis (reference value: 0.193 nmol/ml); format: functional
Caco-2 [19] = assay: Induction of apoptosis in human Caco2 cells assessed as caspase-3 concentration at 15 uM after 24 hrs by colorimetric analysis (reference value: 0.193 nmol/ml); format: functional
Caco-2 [20] = assay: Induction of apoptosis in human Caco2 cells assessed as Fas-ligand concentration at 15 uM after 24 hrs by FASL-based ELISA (reference value: 20.5 pg/ml); format: functional
Method in brief: (§2)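 Caco-2 cells were grown in RPMI-1640 with 10% FBS, penicillin and streptomycin at 37 C under 5% CO2. Cells were exposed to the test agent for 24 h. Fas-ligand in the cells was then measured with a colorimetric human FASL ELISA kit and reported as pg/mL against an untreated control.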

Caco-2 [21] = assay: Induction of apoptosis in human Caco2 cells assessed as Fas-ligand concentration at 31 uM after 24 hrs by FASL-based ELISA (reference value: 20.5 pg/ml); format: functional; method in brief: as §2
Caco-2 [22] = assay: Induction of apoptosis in human Caco2 cells assessed as caspase-3 concentration at 62 uM after 24 hrs by colorimetric analysis (reference value: 0.193 nmol/ml); format: functional
Caco-2 [23] = assay: Induction of apoptosis in human Caco2 cells assessed as Fas-ligand concentration at 62 uM after 24 hrs by FASL-based ELISA (reference value: 20.5 pg/ml); format: functional; method in brief: as §2

Row | SMILES | Ratio (Caco-2 [2]) | Ratio (Caco-2 [4]) | Ratio (Caco-2 [5]) | Ratio (Caco-2 [7]) | IC50 (Caco-2 [10]) [nM] | Ratio (Caco-2 [11]) | other results
1 | NS(=O)(=O)c1ccc(NC2=NC(=O)/C(=C/c3ccccc3)S2)cc1 | 0.068 | 0.422 | 0.133 | 0.348 | 334 | 0.182 | Activity (Caco-2 [1]): 445.2 pg/mL; Activity (Caco-2 [3]): 0.37 nmol/mL; Activity (Caco-2 [6]): 775.2 pg/mL; Activity (Caco-2 [8]): 706.12 pg/mL; Activity (Caco-2 [9]): 0.43 nmol/mL; Activity (Caco-2 [12]): 0.38 nmol/mL
2 | NS(=O)(=O)c1ccc(NC2=NC(=O)/C(=C/c3ccc(Cl)cc3)S2)cc1 | 0.153 | 0.086 | 0.113 | 0.285 | 667 | 0.314 | 
3 | NS(=O)(=O)c1ccc(Nc2nc3nc(=O)[nH]c(-c4ccc(Cl)cc4)c3s2)cc1 | 0.073 | 0.156 | 0.112 | 0.519 | 12700 | 0.603 | 
4 | COc1ccc(-c2onc3nc(Nc4ccc(S(N)(=O)=O)cc4)sc23)cc1 | 0.228 | 0.229 | 0.317 | 0.412 | 559 | 0.401 | 
5 | COc1ccc(-c2[nH]c(=O)nc3nc(Nc4ccc(S(N)(=O)=O)cc4)sc23)cc1 | 0.167 | 0.257 | 0.473 | 0.477 | 667 | 0.362 | 
6 | NS(=O)(=O)c1ccc(Nc2nc3nc(=S)[nH]c(-c4ccc(Cl)cc4)c3s2)cc1 | 0.276 | 0.339 | 0.338 | 0.433 | 333 | 0.456 | Activity (Caco-2 [1]): 312.4 pg/mL; Activity (Caco-2 [3]): 0.37 nmol/mL; Activity (Caco-2 [6]): 309.4 pg/mL; Activity (Caco-2 [8]): 641.8 pg/mL; Activity (Caco-2 [9]): 0.404 nmol/mL; Activity (Caco-2 [12]): 0.366 nmol/mL
7 | COc1cccc2c1C(=O)c1c(O)c3c(c(O)c1C2=O)C[C@@](O)(C(=O)CO)C[C@@H]3O[C@H]1C[C@H](N)[C@H](O)[C@H](C)O1 [DOXORUBICIN] | 0.343 | 0.552 | 0.663 | 0.814 | 63300 | 0.597 | Activity (Caco-2 [13]): 56.41 pg/mL; Activity (Caco-2 [14]): 41.65 pg/mL; Activity (Caco-2 [15]): 0.26 nmol/mL; Activity (Caco-2 [16]): 0.251 nmol/mL; Activity (Caco-2 [17]): 95.8 pg/mL; Activity (Caco-2 [18]): 0.272 nmol/mL
8 | COc1ccc(/C=C2\SC(Nc3ccc(S(N)(=O)=O)cc3)=NC2=O)cc1 | 0.485 | 0.416 | 0.466 | 0.281 | 1330 | 0.179 | 
9 | NS(=O)(=O)c1ccc(Nc2nc3noc(-c4ccccc4)c3s2)cc1 | 0.456 | 0.295 | 0.304 | 0.442 | 669 | 0.335 | 
10 | NS(=O)(=O)c1ccc(Nc2nc3noc(-c4ccc(Cl)cc4)c3s2)cc1 | 0.197 | 0.202 | 0.219 | 0.319 | 333 | 0.248 | Activity (Caco-2 [1]): 111.3 pg/mL; Activity (Caco-2 [3]): 0.407 nmol/mL; Activity (Caco-2 [6]): 147.5 pg/mL; Activity (Caco-2 [8]): 312.2 pg/mL; Activity (Caco-2 [9]): 0.366 nmol/mL; Activity (Caco-2 [12]): 0.409 nmol/mL
11 | O=c1[nH]cc(F)c(=O)[nH]1 [FLUOROURACIL] | 0.254 | 0.525 | 0.325 | 0.405 | 31000 | 0.31 | Activity (Caco-2 [19]): 0.92 nmol/mL; Activity (Caco-2 [16]): 0.8 nmol/mL; Activity (Caco-2 [20]): 287.7 pg/mL; Activity (Caco-2 [21]): 140.1 pg/mL; Activity (Caco-2 [22]): 0.73 nmol/mL; Activity (Caco-2 [23]): 66.2 pg/mL
12 | COc1ccc(-c2[nH]c(=S)nc3nc(Nc4ccc(S(N)(=O)=O)cc4)sc23)cc1 | 0.169 | 0.186 | 0.299 | 0.444 | 667 | 0.344 | 
13 | NS(=O)(=O)c1ccc(Nc2nc3nc(=S)[nH]c(-c4ccccc4)c3s2)cc1 | 0.135 | 0.223 | 0.234 | 0.304 | 333 | 0.223 | Activity (Caco-2 [1]): 115.5 pg/mL; Activity (Caco-2 [3]): 0.364 nmol/mL; Activity (Caco-2 [6]): 165.7 pg/mL; Activity (Caco-2 [8]): 307.5 pg/mL; Activity (Caco-2 [9]): 0.35 nmol/mL; Activity (Caco-2 [12]): 0.34 nmol/mL
14 | NS(=O)(=O)c1ccc(Nc2nc3nc(=O)[nH]c(-c4ccccc4)c3s2)cc1 | 0.227 | 0.229 | 0.285 | 0.371 | 334 | 0.237 | 
